Laboratory results from ChEMBL document CHEMBL3259667, “Bis-aryloxadiazoles as effective activators of the aryl hydrocarbon receptor” (Bioorg Med Chem Lett, 2014).

What was measured:
Assay type in all cases: cell-based; call rule not given here
[1] = biological target: T1, Aryl hydrocarbon receptor (Mus musculus, UniProt P30561); experiment: Agonist activity at AHR in FVB/N mouse primary mammary epithelial cells assessed as upregulation of desmoglein-3 protein level at 10 nM after 144 hrs by Western blot analysis in presence of FGF2; conditions: epithelial cell, 0.01 µM
T1 sequence (P30561 whole entry): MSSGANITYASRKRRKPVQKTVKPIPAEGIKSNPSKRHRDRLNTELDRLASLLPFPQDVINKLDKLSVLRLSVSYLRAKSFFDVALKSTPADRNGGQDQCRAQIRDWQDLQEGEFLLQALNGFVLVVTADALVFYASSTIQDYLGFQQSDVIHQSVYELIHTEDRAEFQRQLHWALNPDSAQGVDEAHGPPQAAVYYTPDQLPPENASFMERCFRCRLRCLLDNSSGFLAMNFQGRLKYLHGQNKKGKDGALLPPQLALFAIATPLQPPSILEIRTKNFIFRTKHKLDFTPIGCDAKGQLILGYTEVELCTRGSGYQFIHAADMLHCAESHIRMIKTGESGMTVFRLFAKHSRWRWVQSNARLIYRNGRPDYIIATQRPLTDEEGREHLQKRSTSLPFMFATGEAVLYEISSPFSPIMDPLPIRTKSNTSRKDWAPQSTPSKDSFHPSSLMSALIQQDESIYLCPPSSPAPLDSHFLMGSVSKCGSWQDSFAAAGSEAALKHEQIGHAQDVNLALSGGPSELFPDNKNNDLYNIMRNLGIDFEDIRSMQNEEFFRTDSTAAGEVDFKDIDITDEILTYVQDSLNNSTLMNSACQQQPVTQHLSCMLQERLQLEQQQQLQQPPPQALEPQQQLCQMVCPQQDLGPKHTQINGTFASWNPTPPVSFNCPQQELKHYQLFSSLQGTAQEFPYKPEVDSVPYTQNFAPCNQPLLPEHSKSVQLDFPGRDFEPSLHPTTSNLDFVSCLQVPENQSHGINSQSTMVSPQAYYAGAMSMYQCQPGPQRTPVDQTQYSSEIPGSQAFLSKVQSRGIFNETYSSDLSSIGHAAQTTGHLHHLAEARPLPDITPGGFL

[2] = biological target: T1, Aryl hydrocarbon receptor; experiment: Agonist activity at AHR in mouse HC11 cells assessed as upregulation of Cyp1a1 gene expression at 10 uM after 48 hrs by RT-PCR analysis relative to control; conditions: hc11, 48 h
Summary of the method: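 HC11 mammary epithelial cells were exposed for 48 hours to 10 μM compound. Expression of the AHR target gene Cyp1a1 served as the activity read-out.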

[3] = biological target: T1, Aryl hydrocarbon receptor; experiment: Agonist activity at AHR in FVB/N mouse primary mammary epithelial cells assessed as upregulation of desmoglein-3 protein level at 10 uM after 144 hrs by Western blot analysis in presence of FGF2; conditions: epithelial cell

| Activity [2] | Activity [3] | Compound | Activity [1] |
| --- | --- | --- | --- |
| 0.25% |  | O=[N+]([O-])c1cc(O)ccc1-c1nc(-c2ccccc2)no1 |  |
| 5.91% |  | Clc1ccc(-c2nc(-c3ccccc3Cl)no2)c(Cl)c1 |  |
| 122.64% | Active | O=[N+]([O-])c1cc(F)ccc1-c1nc(-c2ccccc2)no1 |  |
| 0.39% |  | COC(=O)Oc1ccc(-c2nc(-c3ccccc3)no2)c([N+](=O)[O-])c1 |  |
| 1.59% |  | Clc1cccc(-c2noc(-c3ccc(Cl)cc3Cl)n2)c1 |  |
| 8.25% |  | O=[N+]([O-])c1cc(Cl)ccc1-c1nc(-c2ccncc2)no1 |  |
| 58.63% | Active | Nc1cc(C(F)(F)F)ccc1-c1nc(-c2ccccc2)no1 |  |
| 0.66% |  | C#CCOc1ccc(-c2noc(-c3ccc(Cl)cc3Cl)n2)cc1 |  |
| 0.35% |  | CC(=O)Oc1ccc(-c2nc(-c3ccncc3)no2)c([N+](=O)[O-])c1 |  |

Continued, compound first:

| Compound | Activity [2] | Activity [3] | Activity [1] |
| --- | --- | --- | --- |
| Clc1cc2c(cc1Cl)Oc1cc(Cl)c(Cl)cc1O2 [2,3,7,8-TETRACHLORODIBENZO-P-DIOXIN] |  |  | Active |
| Clc1ccc(-c2noc(-c3ccc(Cl)cc3Cl)n2)cc1 | 8.15% |  |  |
| Clc1ccc(-c2nc(-c3ccccc3)no2)c(Cl)c1Cl | 25.79% | Not Active |  |
| Clc1ccc(-c2nc(-c3ccccc3)no2)c(Cl)c1 | 128.53% | Active |  |
| O=C(O)c1cccc(-c2noc(-c3ccccc3F)n2)c1 [ATALUREN] | 3.71% |  |  |
| COC(=O)c1cccc(-c2noc(-c3ccccc3F)n2)c1 | 0.29% |  |  |
| O=[N+]([O-])c1cc(C(F)(F)F)ccc1-c1nc(-c2ccccc2)no1 | 0.36% |  |  |
| C=CCOc1ccc(-c2noc(-c3ccc(Cl)cc3N)n2)cc1 | 0.62% |  |  |
| COc1ccc(-c2nc(-c3ccccc3)no2)c([N+](=O)[O-])c1 | 0.42% |  |  |
| FC(F)(F)c1cccc(-c2noc(-c3ccc(Cl)cc3Cl)n2)c1 | 1.84% | Not Active |  |
| Clc1ccc(-c2nc(-c3ccncc3)no2)c(Cl)c1 | 0.37% |  |  |
| C#CCOc1ccc(-c2noc(-c3ccc(Cl)cc3[N+](=O)[O-])n2)cc1 | 0.29% |  |  |
| C#CCOc1ccc(-c2noc(-c3ccc(Cl)cc3N)n2)cc1 | 0.38% |  |  |
| COC(=O)c1cccc(-c2noc(-c3ccc(Cl)cc3Cl)n2)c1 | 0.18% |  |  |
| Nc1cc(Cl)ccc1-c1nc(-c2ccccc2)no1 | 638.8% | Active |  |
| Clc1ccc(-c2nc(-c3ccncc3)no2)c(Cl)c1Cl | 0.53% |  |  |
| C#CCOc1ccc(-c2nc(-c3ccccc3)no2)c([N+](=O)[O-])c1 | 2.43% |  |  |
